The source of these data is ChEMBL document CHEMBL1154052, “Design, synthesis and primary activity evaluation of L-arginine derivatives as amino-peptidase N/CD13 inhibitors” (Bioorg Med Chem, 2009).

By IC50 is commonly meant the point on the concentration scale where inhibition reaches its midpoint.

Experiment [1] concerns the target T1, Aminopeptidase N (Sus scrofa, UniProt P15145).
T1 sequence (P15145 whole entry): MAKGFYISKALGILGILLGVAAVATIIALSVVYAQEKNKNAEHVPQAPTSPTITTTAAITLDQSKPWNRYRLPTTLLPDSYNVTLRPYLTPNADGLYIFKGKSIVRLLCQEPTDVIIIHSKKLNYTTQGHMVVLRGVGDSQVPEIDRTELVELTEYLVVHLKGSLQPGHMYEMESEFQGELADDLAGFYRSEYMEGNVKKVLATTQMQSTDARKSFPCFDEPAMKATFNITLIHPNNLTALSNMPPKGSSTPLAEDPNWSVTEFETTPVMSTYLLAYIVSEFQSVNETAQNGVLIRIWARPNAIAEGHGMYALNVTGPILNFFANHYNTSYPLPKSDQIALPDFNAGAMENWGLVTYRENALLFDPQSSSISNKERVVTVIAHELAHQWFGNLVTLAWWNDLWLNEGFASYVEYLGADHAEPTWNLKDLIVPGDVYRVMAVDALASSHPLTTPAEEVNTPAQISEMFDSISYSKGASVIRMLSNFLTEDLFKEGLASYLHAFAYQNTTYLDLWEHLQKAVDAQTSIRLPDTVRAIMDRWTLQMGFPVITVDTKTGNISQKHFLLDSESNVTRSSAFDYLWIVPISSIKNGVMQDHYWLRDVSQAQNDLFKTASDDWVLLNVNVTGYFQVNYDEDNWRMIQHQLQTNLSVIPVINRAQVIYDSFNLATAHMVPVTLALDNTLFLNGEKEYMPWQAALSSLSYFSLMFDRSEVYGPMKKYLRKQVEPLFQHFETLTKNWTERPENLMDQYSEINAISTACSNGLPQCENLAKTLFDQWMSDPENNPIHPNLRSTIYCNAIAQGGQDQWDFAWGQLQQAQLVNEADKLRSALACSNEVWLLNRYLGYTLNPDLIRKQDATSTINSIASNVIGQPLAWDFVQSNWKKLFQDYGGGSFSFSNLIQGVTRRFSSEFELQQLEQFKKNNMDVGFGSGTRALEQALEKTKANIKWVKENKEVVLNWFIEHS
Nature of the experiment: Inhibition of aminopeptidase N in pig kidney microsome by spectrophotometry. In kind it is microsomes. The method in brief: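 Porcine kidney microsomal aminopeptidase (4 μg/mL final) preincubated with inhibitor for 30 min at room temperature in 50 mM PBS, pH 7.2. Inhibitor solutions made in assay buffer and adjusted to pH 7.5. Substrate L-Leu-p-nitroanilide. IC50 determined.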

Experiment [2] is described as follows: Selectivity ratio of IC50 for MMP2 to IC50 for aminopeptidase N in pig kidney microsome.
Experiment [3] deals with 72 kDa type IV collagenase (Homo sapiens, UniProt P08253). Briefly: Inhibition of MMP2. In outline: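 MMP-2 (gelatinase A) incubated with substrate and inhibitor in 50 mmol/L sodium borate, pH 8.5, 30 min at 37 °C. 0.03% TNBS then added and incubated a further 20 min. Absorbance read at 450 nm.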
Sequence of 72 kDa type IV collagenase (P08253 whole entry): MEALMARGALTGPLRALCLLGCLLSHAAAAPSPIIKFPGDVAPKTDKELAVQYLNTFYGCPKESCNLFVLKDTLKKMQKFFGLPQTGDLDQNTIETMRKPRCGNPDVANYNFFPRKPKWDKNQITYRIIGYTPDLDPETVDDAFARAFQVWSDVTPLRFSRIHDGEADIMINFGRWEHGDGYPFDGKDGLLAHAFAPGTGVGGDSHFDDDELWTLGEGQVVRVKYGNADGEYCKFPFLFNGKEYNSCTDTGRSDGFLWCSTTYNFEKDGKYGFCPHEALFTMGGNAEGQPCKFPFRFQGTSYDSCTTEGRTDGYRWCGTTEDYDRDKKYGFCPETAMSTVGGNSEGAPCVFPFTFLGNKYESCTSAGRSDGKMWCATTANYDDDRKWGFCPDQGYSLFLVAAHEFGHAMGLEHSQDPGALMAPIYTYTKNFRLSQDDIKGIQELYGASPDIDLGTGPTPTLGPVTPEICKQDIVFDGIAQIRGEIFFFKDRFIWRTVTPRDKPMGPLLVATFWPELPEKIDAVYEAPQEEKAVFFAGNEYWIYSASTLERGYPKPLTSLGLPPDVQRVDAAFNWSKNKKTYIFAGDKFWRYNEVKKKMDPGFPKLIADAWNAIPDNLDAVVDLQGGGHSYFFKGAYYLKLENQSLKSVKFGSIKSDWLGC

As to `N=C(NCCC[C@H](NC(=O)c1cccc([N+](=O)[O-])c1)C(=O)NO)N[N+](=O)[O-]`, the results for the half-maximal inhibitory concentration (IC50) in experiment [1] and in experiment [3] were 43.4 µM and 102 µM, respectively. Further, the Ratio IC50 in experiment [2] amounted to 2.3.
Consider `N=C(NCCC[C@H](NC(=O)c1ccc(Br)c([N+](=O)[O-])c1)C(=O)NO)N[N+](=O)[O-]`, for which the Ratio IC50 in experiment [2] is 46.3.
Consider `COc1ccc(C(=O)N[C@@H](CCCNC(N)=N[N+](=O)[O-])C(=O)NO)cc1OC`, for which the half-inhibitory concentration (IC50) in experiment [1] is 26.9 µM; in experiment [3], 346 µM.
With `NC(=N[N+](=O)[O-])NCCC[C@H](NC(=O)c1ccc2ccccc2c1)C(=O)NO`, the IC50 in experiment [1] was 14.6 µM; in experiment [3] it was 85.5 µM.
For `NC(=N[N+](=O)[O-])NCCC[C@H](NC(=O)c1ccccc1Cl)C(=O)NO`, the half-inhibitory concentration (IC50) in experiment [1] was found to be 20.4 µM; in experiment [3], 150 µM.
On the same counts, the results for `NC(=N[N+](=O)[O-])NCCC[C@H](NS(=O)(=O)c1ccccc1)C(=O)NO` are 60.2 µM and 100 µM.
Consider `N=C(NCCC[C@H](NC(=O)c1ccc2ccccc2c1)C(=O)NO)N[N+](=O)[O-]`, for which the Ratio IC50 in experiment [2] was found to be 5.9.
In the case of `COc1ccccc1C(=O)N[C@@H](CCCNC(=N)N[N+](=O)[O-])C(=O)NO`, the IC50 in experiment [1] worked out at 78.4 µM; in experiment [3], 253 µM. In addition, the Ratio IC50 in experiment [2] is 3.2.
Take `NC(=N[N+](=O)[O-])NCCC[C@H](NC(=O)c1ccc(Br)cc1)C(=O)NO`: the figures for the IC50 in experiment [1] and in experiment [3] were 443 µM and 484 µM, respectively.
`N=C(NCCC[C@H](NC(=O)c1ccc(Cl)c(Cl)c1)C(=O)NO)N[N+](=O)[O-]`: the concentration for half-maximal inhibition (IC50) in experiment [1] is 33.5 µM; in experiment [3], 194 µM. For the same compound, in experiment [2], the Ratio IC50 worked out at 5.8.
`N=C(NCCC[C@H](NC(=O)c1ccc(Br)cc1)C(=O)NO)N[N+](=O)[O-]`: the Ratio IC50 in experiment [2] came to 1.1.
Still for that read-out and setting: in the case of `N=C(NCCC[C@H](NC(=O)Cc1ccccc1)C(=O)NO)N[N+](=O)[O-]` it was 0.05.
Turning to `NC(=N[N+](=O)[O-])NCCC[C@H](NC(=O)c1ccc(Br)c([N+](=O)[O-])c1)C(=O)NO`, the results for the concentration for half-maximal inhibition (IC50) in experiment [1] and in experiment [3] were 5.1 µM and 236 µM, respectively.
In the case of `N=C(NCCC[C@H](NC(=O)c1ccc([N+](=O)[O-])cc1)C(=O)NO)N[N+](=O)[O-]`, the IC50 in experiment [1] was found to be 15.9 µM; in experiment [3] it was 204 µM. Moreover, in experiment [2], the Ratio IC50 was determined as 12.8.
For `N=C(NCCC[C@H](NC(=O)CCc1ccccc1)C(=O)NO)N[N+](=O)[O-]` the same measures were 332 µM, 1640 µM and 4.9.
For `N=C(NCCC[C@H](NC(=O)c1ccccc1)C(=O)NO)N[N+](=O)[O-]`, the values for the half-inhibitory concentration (IC50) in experiment [1] and in experiment [3] were 80.6 µM and 693 µM, respectively. Besides, the Ratio IC50 in experiment [2] was 8.6.
Turning to `Cc1ccc(S(=O)(=O)N[C@@H](CCCNC(N)=N[N+](=O)[O-])C(=O)NO)cc1`, the 50% inhibitory concentration (IC50) is 109 µM in experiment [1] and 28.9 µM in experiment [3].
`N=C(NCCC[C@H](NS(=O)(=O)c1ccccc1)C(=O)NO)N[N+](=O)[O-]`: the Ratio IC50 in experiment [2] amounted to 1.7.
With `N=C(NCCC[C@H](NC(=O)c1ccccc1Cl)C(=O)NO)N[N+](=O)[O-]`, the Ratio IC50 in experiment [2] was found to be 7.3.
With `Cc1ccc(S(=O)(=O)N[C@@H](CCCNC(=N)N[N+](=O)[O-])C(=O)NO)cc1`, in experiment [2], the Ratio IC50 was determined as 0.3.
Take `COc1cc(C(=O)N[C@@H](CCCNC(N)=N[N+](=O)[O-])C(=O)NO)cc(OC)c1OC`: the concentration for half-maximal inhibition (IC50) amounted to 271 µM in experiment [1] and 41.1 µM in experiment [3].
For the compound `COc1ccc(C(=O)N[C@@H](CCCNC(N)=N[N+](=O)[O-])C(=O)NO)cc1`, the IC50 in experiment [1] is 60.2 µM; in experiment [3], 322 µM.
As to `COc1cccc(C(=O)N[C@@H](CCCNC(=N)N[N+](=O)[O-])C(=O)NO)c1`, the 50% inhibitory concentration (IC50) is 16.5 µM in experiment [1] and 151 µM in experiment [3]. For the same compound, the Ratio IC50 in experiment [2] was 9.1.
Turning to `N=C(NCCC[C@H](NC(=O)c1cccs1)C(=O)NO)N[N+](=O)[O-]`, the Ratio IC50 in experiment [2] amounted to 2.6.
Take `COc1ccc(C(=O)N[C@@H](CCCNC(=N)N[N+](=O)[O-])C(=O)NO)cc1OC`: the Ratio IC50 in experiment [2] was determined as 12.8.
Same read-out and setting: the result for `COc1ccc(C(=O)N[C@@H](CCCNC(=N)N[N+](=O)[O-])C(=O)NO)cc1` reads 5.4.
Regarding `N=C(NCCC[C@H](NC(=O)c1cccc(Cl)c1)C(=O)NO)N[N+](=O)[O-]`, the 50% inhibitory concentration (IC50) in experiment [1] was 202 µM; in experiment [3], 89.2 µM. For the same compound, the Ratio IC50 in experiment [2] was 0.4.
With `Cc1cccc(C(=O)N[C@@H](CCCNC(=N)N[N+](=O)[O-])C(=O)NO)c1`, the figures for the half-inhibitory concentration (IC50) in experiment [1] and in experiment [3] were 42.8 µM and 623 µM, respectively. Besides, the Ratio IC50 in experiment [2] turned out to be 14.6.
Regarding `N=C(NCCC[C@H](NC(=O)c1ccc(Cl)cc1Cl)C(=O)NO)N[N+](=O)[O-]`, the half-maximal inhibitory concentration (IC50) turned out to be 5.3 µM in experiment [1] and 349 µM in experiment [3]. In experiment [2], the Ratio IC50 was 65.8.
For `Cc1ccccc1C(=O)N[C@@H](CCCNC(=N)N[N+](=O)[O-])C(=O)NO` the same measures were 221 µM, 2070 µM and 9.3.
`NC(=N[N+](=O)[O-])NCCC[C@H](NC(=O)Cc1ccccc1)C(=O)NO`: the figures for the IC50 in experiment [1] and in experiment [3] were 1660 µM and 8.7 µM, respectively.
In the case of `COc1cc(C(=O)N[C@@H](CCCNC(=N)N[N+](=O)[O-])C(=O)NO)cc(OC)c1OC`, the Ratio IC50 in experiment [2] worked out at 0.2.
On to `NC(=N[N+](=O)[O-])NCCC[C@H](NC(=O)c1cccs1)C(=O)NO`, for which the half-inhibitory concentration (IC50) in experiment [1] was determined as 85.7 µM; in experiment [3], 226 µM.
Turning to `N=C(NCCC[C@H](NC(=O)c1ccc(Cl)cc1)C(=O)NO)N[N+](=O)[O-]`, the IC50 in experiment [1] was 215 µM; in experiment [3], 238 µM. For the same compound, in experiment [2], the Ratio IC50 stood at 1.1.
For `N=C(NCCC[C@H](NC(=O)c1ccccc1I)C(=O)NO)N[N+](=O)[O-]` the same measures were 21.9 µM, 176 µM and 8.
For `N=C(NCCC[C@H](NC(=O)/C=C/c1ccccc1)C(=O)NO)N[N+](=O)[O-]` the same measures were 1010 µM, 36.7 µM and 0.04.
